One assay deals with Canis familiaris. Description: Mean arterial blood pressure (MABP) in an acutely instrumented anesthetized dog model at 0.003 mg/kg intravenous dose. In kind it is functional, Canis lupus familiaris.
Conditions: not given
The method in brief: (§1)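 Adult mongrel dogs of either sex, anesthetized with pentobarbital 35 mg/kg IV and maintained by infusion at 5 mg/kg per h. Control data collected for 30 min. Drug given IV in saline (or dilute HCl/NaOH diluted with saline), 0.1 mL/kg over 1 min. Ascending doses, usually half-log apart, 10-30 min between doses, one compound per dog. Recorded LV dP/dtmax, heart rate and aortic pressure as % change from control.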
With `Cc1nc(O)c(C#N)cc1-c1ccc(-n2ccnc2)cc1`, the MABP change from control turned out to be 1.7%.

Another assay concerns Canis familiaris. Briefly: Heart rate (HR) in an acutely instrumented anesthetized dog model at 0.01 mg/kg intravenous dose. In kind it is functional, Canis lupus familiaris.
Conditions: not given
In outline: as §1
As for `Cc1[nH]c(=O)c(C#N)cc1-c1ccncc1` [MILRINONE], the HR change from control is 3%.

In the case of `Cc1nc(O)c(C#N)c(C)c1-c1ccc(-n2ccnc2)cc1`, the HR change from control came to 1%.

`Cc1nc(O)c(C#N)cc1-c1ccc(-n2ccnc2)cc1` displayed an HR change from control of 4.5%.

A further assay deals with Canis familiaris. Briefly: Myocardial contractility in an acutely instrumented anesthetized dog model at 0.03 mg/kg intravenous dose. In kind it is functional, Canis lupus familiaris, Myocardium.
Conditions: not given
In outline:
as §1
As for `Cc1[nH]c(=O)c(C#N)cc1-c1ccncc1` [MILRINONE], the “Change from Control (LV dp/dt)” value turned out to be 77.5%.

With `Cc1nc(O)c(C#N)c(C)c1-c1ccc(-n2ccnc2)cc1`, the “Change from Control (LV dp/dt)” value was 86%.

As for `Cc1nc(O)c(C#N)cc1-c1ccc(-n2ccnc2)cc1`, the “Change from Control (LV dp/dt)” value turned out to be 122.7%.

The test system of a further assay is Canis familiaris. Description: Myocardial contractility in conscious dog model after 34-40 minutes at 1 mg/kg oral administration, activity >4 hr. In kind it is functional, Canis lupus familiaris, Myocardium.
Conditions: not given
The method in brief:
(§2)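 Conscious, fasted adult mongrel dogs with surgically implanted devices for ECG, aortic pressure and flow, and LV pressure. Drug given by gavage as a solution or suspension, in single or multiple doses. Contractility recorded as % increase 34-40 min after dosing, with duration of response noted. Mean ± SEM; Student's t test, p < 0.05.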
`Cc1nc(O)c(C#N)cc1-c1ccc(-n2ccnc2)cc1` registered an Increase contractility of 75%.

The next assay has as its system Canis familiaris. Description: Heart rate (HR) in an acutely instrumented anesthetized dog model at 0.03 mg/kg intravenous dose. In kind it is functional, Canis lupus familiaris.
Conditions: not given
In outline:
as §1
Regarding `Cc1[nH]c(=O)c(C#N)cc1-c1ccncc1` [MILRINONE], the HR change from control came to 13.5%.

The compound `Cc1nc(O)c(C#N)c(C)c1-c1ccc(-n2ccnc2)cc1` had an HR change from control of 2%.

`Cc1nc(O)c(C#N)cc1-c1ccc(-n2ccnc2)cc1` registered an HR change from control of 14%.

The next assay has as its system Canis familiaris. Briefly: Change from control in mean arterial blood pressure (MABP) in an acutely instrumented anesthetized dog model at […] intravenous dose.
Conditions: not given
As to `Cc1[nH]c(=O)c(C#N)cc1-c1ccncc1` [MILRINONE], the MABP change from control is -19.9%.

Regarding `Cc1nc(O)c(C#N)c(C)c1-c1ccc(-n2ccnc2)cc1`, the MABP change from control is -35%.

In another assay the test system is Canis familiaris. Briefly: Myocardial contractility in conscious dog model after 34-40 minutes at 0.1 mg/kg oral administration, range 5-10.
Conditions: not given
In kind it is functional, Canis lupus familiaris, Myocardium. The method in brief: as §2
Consider `Cc1nc(O)c(C#N)cc1-c1ccc(-n2ccnc2)cc1`, for which the Increase contractility is 10%.

For the next assay, the system named is Canis familiaris. Briefly: Mean arterial blood pressure (MABP) in an acutely instrumented anesthetized dog model at 0.001 mg/kg intravenous dose. In kind it is functional, Canis lupus familiaris.
Conditions: not given
The method in brief: as §1
In turn, `Cc1nc(O)c(C#N)cc1-c1ccc(-n2ccnc2)cc1` showed an MABP of -1.

The test system of a further assay is Canis familiaris. Briefly: Myocardial contractility in an acutely instrumented anesthetized dog model at 0.01 mg/kg intravenous dose. In kind it is functional, Canis lupus familiaris, Myocardium. As to conditions: dose 0.1 mg/kg, in the assay text read “0.1 mg/kg” for “0.01 mg/kg”. In outline:
as §1
In the case of `Cc1[nH]c(=O)c(C#N)cc1-c1ccncc1` [MILRINONE], the “Change from Control (LV dp/dt)” value turned out to be 113%.

As for `Cc1nc(O)c(C#N)c(C)c1-c1ccc(-n2ccnc2)cc1`, the “Change from Control (LV dp/dt)” value was 137%.

In the case of `Cc1nc(O)c(C#N)cc1-c1ccc(-n2ccnc2)cc1`, the “Change from Control (LV dp/dt)” value came out at 154%.

The subject of a further assay is Canis familiaris. Briefly: Mean arterial blood pressure (MABP) in an acutely instrumented anesthetized dog model at 0.1 mg/kg intravenous dose. In kind it is functional, Canis lupus familiaris.
Conditions: not given
The method in brief: as §1
On to `Cc1[nH]c(=O)c(C#N)cc1-c1ccncc1` [MILRINONE], for which the MABP change from control is -13%.

As to `Cc1nc(O)c(C#N)c(C)c1-c1ccc(-n2ccnc2)cc1`, the MABP change from control is -17.5%.

Regarding `Cc1nc(O)c(C#N)cc1-c1ccc(-n2ccnc2)cc1`, the MABP change from control is -9.7%.

The next assay relates to Canis familiaris. Description: Heart rate (HR) in an acutely instrumented anesthetized dog model at […] intravenous dose.
Conditions: not given
In kind it is functional, Canis lupus familiaris.
With `Cc1[nH]c(=O)c(C#N)cc1-c1ccncc1` [MILRINONE], the HR change from control is 39.2%.

`Cc1nc(O)c(C#N)c(C)c1-c1ccc(-n2ccnc2)cc1` showed an HR change from control of 16%.

The test system of a further assay is Canis familiaris. Briefly: Mean arterial blood pressure (MABP) in an acutely instrumented anesthetized dog model at 1 mg/kg intravenous dose. In kind it is functional, Canis lupus familiaris.
Conditions: not given
The method in brief:
as §1
Turning to `Cc1[nH]c(=O)c(C#N)cc1-c1ccncc1` [MILRINONE], the MABP change from control was -36.9%.

As for `Cc1nc(O)c(C#N)c(C)c1-c1ccc(-n2ccnc2)cc1`, the MABP change from control was -49%.

A further assay has as its system Canis familiaris. Description: Myocardial contractility in conscious dog model after 34-40 minutes at 1 mg/kg oral administration, activity 3-4 hr (p<0.05). In kind it is functional, Canis lupus familiaris, Myocardium.
Conditions: not given
In outline:
as §2
In turn, `Cc1[nH]c(=O)c(C#N)cc1-c1ccncc1` [MILRINONE] gave an Increase contractility of 45%.

The next assay concerns Canis familiaris. Description: Myocardial contractility in an acutely instrumented anesthetized dog model at […] intravenous dose. In kind it is functional, Canis lupus familiaris, Myocardium.
Conditions: not given
For the compound `Cc1[nH]c(=O)c(C#N)cc1-c1ccncc1` [MILRINONE], the “Change from Control (LV dp/dt)” value stood at 142.5%.

Take `Cc1nc(O)c(C#N)c(C)c1-c1ccc(-n2ccnc2)cc1`: the “Change from Control (LV dp/dt)” value amounted to 160%.

The next assay has as its system Canis familiaris. Briefly: Heart rate (HR) in an acutely instrumented anesthetized dog model at 0.1 mg/kg intravenous dose. In kind it is functional, Canis lupus familiaris.
Conditions: not given
In outline: as §1
The compound `Cc1[nH]c(=O)c(C#N)cc1-c1ccncc1` [MILRINONE] displayed an HR change from control of 27%.

In turn, `Cc1nc(O)c(C#N)c(C)c1-c1ccc(-n2ccnc2)cc1` came in with an HR change from control of 15%.

In the case of `Cc1nc(O)c(C#N)cc1-c1ccc(-n2ccnc2)cc1`, the HR change from control is 34.7%.

The subject of the next assay is Canis familiaris. Description: Myocardial contractility in an acutely instrumented anesthetized dog model at 1 mg/kg intravenous dose. In kind it is functional, Canis lupus familiaris, Myocardium.
Conditions: not given
In outline: as §1
On to `Cc1[nH]c(=O)c(C#N)cc1-c1ccncc1` [MILRINONE], for which the “Change from Control (LV dp/dt)” value worked out at 148.5%.

On to `Cc1nc(O)c(C#N)c(C)c1-c1ccc(-n2ccnc2)cc1`, for which the “Change from Control (LV dp/dt)” value is reported as 135%.

A further assay relates to Canis familiaris. Briefly: Mean arterial blood pressure (MABP) in an acutely instrumented anesthetized dog model at 0.03 mg/kg intravenous dose. In kind it is functional, Canis lupus familiaris.
Conditions: not given
In outline: as §1
As for `Cc1[nH]c(=O)c(C#N)cc1-c1ccncc1` [MILRINONE], the “MABP % change from control” value is given as -8.

In the case of `Cc1nc(O)c(C#N)c(C)c1-c1ccc(-n2ccnc2)cc1`, the “MABP % change from control” value is -6.

Turning to `Cc1nc(O)c(C#N)cc1-c1ccc(-n2ccnc2)cc1`, the “MABP % change from control” value is given as -2.2.

Another assay concerns Canis familiaris. Briefly: Heart rate (HR) in an acutely instrumented anesthetized dog model at 0.001 mg/kg intravenous dose. In kind it is functional, Canis lupus familiaris.
Conditions: not given
The method in brief: as §1
`Cc1nc(O)c(C#N)cc1-c1ccc(-n2ccnc2)cc1`: the HR change from control is 1%.

In the next assay the test system is Canis familiaris. Briefly: Myocardial contractility in conscious dog model after 34-40 minutes at […] oral administration, activity >3 hr (p<0.05).
Conditions: not given
In kind it is functional, Canis lupus familiaris, Myocardium.
Consider `Cc1nc(O)c(C#N)cc1-c1ccc(-n2ccnc2)cc1`, for which the Increase contractility is 35%.

A further assay has as its system Canis familiaris. Briefly: Mean arterial blood pressure (MABP) in an acutely instrumented anesthetized dog model at 0.01 mg/kg intravenous dose. In kind it is functional, Canis lupus familiaris.
Conditions: not given
In outline:
as §1
In the case of `Cc1[nH]c(=O)c(C#N)cc1-c1ccncc1` [MILRINONE], the MABP change from control is -2%.

Take `Cc1nc(O)c(C#N)c(C)c1-c1ccc(-n2ccnc2)cc1`: the MABP change from control worked out at 0%.

In the case of `Cc1nc(O)c(C#N)cc1-c1ccc(-n2ccnc2)cc1`, the MABP change from control worked out at 0.75%.

For a further assay, the system named is Canis familiaris. Description: Heart rate (HR) in an acutely instrumented anesthetized dog model at 1 mg/kg intravenous dose. In kind it is functional, Canis lupus familiaris.
Conditions: not given
In outline:
as §1
Compound `Cc1[nH]c(=O)c(C#N)cc1-c1ccncc1` [MILRINONE] had an HR change from control of 48.5%.

`Cc1nc(O)c(C#N)c(C)c1-c1ccc(-n2ccnc2)cc1` displayed an HR change from control of 26%.

The test system of a further assay is Canis familiaris. Description: Myocardial contractility in an acutely instrumented anesthetized dog model at 0.001 mg/kg intravenous dose. In kind it is functional, Canis lupus familiaris, Myocardium.
Conditions: not given
In outline: as §1
`Cc1nc(O)c(C#N)cc1-c1ccc(-n2ccnc2)cc1`: the “Change from Control (LV dp/dt)” value is on record as 4.5%.

The assay is the same for the next values; noted with them: dose 0.01 mg/kg, in the assay text read “0.01 mg/kg” for “0.001 mg/kg”.
`Cc1[nH]c(=O)c(C#N)cc1-c1ccncc1` [MILRINONE]: the “Change from Control (LV dp/dt)” value turned out to be 30.5%.

As for `Cc1nc(O)c(C#N)c(C)c1-c1ccc(-n2ccnc2)cc1`, the “Change from Control (LV dp/dt)” value is 21%.

For `Cc1nc(O)c(C#N)cc1-c1ccc(-n2ccnc2)cc1`, the “Change from Control (LV dp/dt)” value turned out to be 50.3%.

A further assay deals with Canis familiaris. Description: Heart rate (HR) in an acutely instrumented anesthetized dog model at 0.003 mg/kg intravenous dose. In kind it is functional, Canis lupus familiaris.
Conditions: not given
In outline:
as §1
Compound `Cc1nc(O)c(C#N)cc1-c1ccc(-n2ccnc2)cc1` showed an HR change from control of 3%.
